Measured values from ChEMBL document CHEMBL4330087, “Synthesis, antimicrobial activity, attenuation of aminoglycoside resistance in MRSA, and ribosomal A-site binding of pyrene-neomycin conjugates” (Eur J Med Chem, 2019).
≈ marks a conversion by molar mass, not a printed value. Calls of active or inactive are those of the source. No cut-off for these calls is given here.

Experiments:
[1] = Inhibition of Eis (unknown origin)
Acinetobacter baumannii = experiment: Antibacterial activity against NEO-sensitive Acinetobacter baumannii ATCC 19606 at 6.25 uM after 15 to 20 hrs by CLSI protocol based microdilution assay relative to control; assay type: functional, ATCC 19606 = CIP 70.34 = JCM 6841
Method in brief: (§1)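 Single-concentration screen at 6.25 μM against exponential-phase cultures, in duplicate, with NEO as reference. Enterococcus was grown in BHI broth, M. smegmatis in TS broth with 0.05% Tween 80, and all other strains in TS broth. The 1% DMSO water vehicle was added to broth (background) and culture (growth control). Incubation was 37 °C, humidified, 15-20 h. Result is percent growth inhibition.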

Listeria monocytogenes = experiment: Antibacterial activity against NEO-sensitive Listeria monocytogenes ATCC 19115 at 6.25 uM after 15 to 20 hrs by CLSI protocol based microdilution assay relative to control; assay type: functional
Method in brief: as §1

Staphylococcus aureus [2] = experiment: Antibacterial activity against NEO-sensitive Staphylococcus aureus harboring NorA mutant at 6.25 uM after 15 to 20 hrs by CLSI protocol based microdilution assay relative to control; assay type: functional
Method in brief: (§2)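 Exponential-phase cultures were exposed to 6.25 μM compound in duplicate with neomycin as reference, at 37 °C in a humidified incubator for 15-20 h. Broth and culture controls received sterile water with 1% DMSO. Percent growth inhibition was calculated against the growth and background controls.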

Staphylococcus aureus [3] = experiment: Antibacterial activity against NEO-sensitive Staphylococcus aureus C1 after 15 to 20 hrs by CLSI protocol based microdilution assay; assay type: functional
Method in brief: (§3)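 CLSI broth microdilution MIC in triplicate on exponential-phase cells, ~3×10^5 cells per mL in cation-adjusted Mueller-Hinton broth. Compound was added from 10× stocks in 10% DMSO as serial 2-fold dilutions, final 50 to 0.78 μM. Plates were incubated at 37 °C, humidified, 15-20 h. Growth was read as absorbance at 595 nm, and percent inhibition was averaged over triplicates.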

Staphylococcus aureus [4] = experiment: Antibacterial activity against NEO-sensitive Staphylococcus aureus C2 after 15 to 20 hrs by CLSI protocol based microdilution assay; assay type: functional
Method in brief: as §3

[5] = Inhibition of AAC(6')-1e (unknown origin)
[6] = Inhibition of AAC(3)-4 (unknown origin)
Homo sapiens [7] = species: Homo sapiens; experiment: Displacement of F-NEO from human mitochondrial rRNA-A site C1410U mutant after 10 to 20 mins by fluorescence assay relative to NEO; parameters: concentration or dose not given beside the values
Method in brief: (§4)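 100 nM F-NEO:A-site complex in 10 mM HEPES, 50 mM NaCl, 0.04 mM EDTA, pH 7.0, mixed with ligand and incubated 10-20 min at room temperature. Fluorescence read at ex 485/em 525 nm, in duplicate. Percent binding was computed from the intensities of ligand-treated complex, complex without ligand, and complex with neomycin.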

Escherichia coli [8] = experiment: Antibacterial activity against NEO-sensitive Escherichia coli harboring TolC mutant at 6.25 uM after 15 to 20 hrs by CLSI protocol based microdilution assay relative to control; assay type: functional
Method in brief: as §2

Enterococcus faecalis = experiment: Antibacterial activity against NEO-intermediate sensitive Enterococcus faecalis ATCC 29212 at 6.25 uM after 15 to 20 hrs by CLSI protocol based microdilution assay relative to control; assay type: functional
Method in brief: as §1

Klebsiella oxytoca = experiment: Antibacterial activity against NEO-sensitive Klebsiella oxytoca HM-625 at 6.25 uM after 15 to 20 hrs by CLSI protocol based microdilution assay relative to control; assay type: functional
Method in brief: as §1

Staphylococcus aureus [9] = experiment: Antibacterial activity against methicillin-resistant Staphylococcus aureus 33591 at 6.25 uM after 15 to 20 hrs by CLSI protocol based microdilution assay relative to control; assay type: functional
Method in brief: as §2

[10] = Inhibition of APH(3')-1a (unknown origin)
Ribosomal RNA A-site [11] = experiment: Displacement of F-NEO from human cytosolic rRNA-A site after 10 to 20 mins by fluorescence assay; assay type: nucleic-acid assay
Method in brief: (§5)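 A 100 nM F-NEO:A-site RNA complex in 10 mM HEPES, 50 mM NaCl, 0.04 mM EDTA, pH 7.0 was titrated with 2-fold dilutions of ligand from 20 to 0.009 μM, or from 60 or 40 μM for weaker ligands. Incubated 10-20 min at room temperature, fluorescence read at ex 485/em 525 nm. IC50 from dose-response curve fit.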

Bacillus anthracis = experiment: Antibacterial activity against NEO-sensitive Bacillus anthracis BA852 at 6.25 uM after 15 to 20 hrs by CLSI protocol based microdilution assay relative to control; assay type: functional
Method in brief: as §2

[12] = Antibacterial activity against NEO-sensitive Enterobacter cloacae 13047 at 6.25 uM after 15 to 20 hrs by CLSI protocol based microdilution assay relative to control; assay type: functional, Enterobacter cloacae subsp. cloacae, ATCC 13047
Method in brief: as §1

Homo sapiens [13] = species: Homo sapiens; experiment: Displacement of F-NEO from human mitochondrial rRNA-A site A1490G mutant after 10 to 20 mins by fluorescence assay relative to NEO
Method in brief: as §4

[14] = Inhibition of AAC(2')-1c (unknown origin)
Staphylococcus aureus [15] = experiment: Antibacterial activity against methicillin-resistant Staphylococcus aureus A960649 at 6.25 uM after 15 to 20 hrs by CLSI protocol based microdilution assay relative to control; assay type: functional
Method in brief: as §2

[16] = tested on: Staphylococcus epidermidis; experiment: Antibacterial activity against NEO-sensitive Staphylococcus epidermidis 12384 at 6.25 uM after 15 to 20 hrs by CLSI protocol based microdilution assay relative to control; assay type: functional
Method in brief: as §1

Staphylococcus aureus [17] = experiment: Antibacterial activity against methicillin-resistant Staphylococcus aureus SU-5 at 6.25 uM after 15 to 20 hrs by CLSI protocol based microdilution assay relative to control; assay type: functional
Method in brief: as §2

Staphylococcus aureus [18] = experiment: Antibacterial activity against NEO-sensitive Staphylococcus aureus 25923 at 6.25 uM after 15 to 20 hrs by CLSI protocol based microdilution assay relative to control; assay type: functional
Method in brief: as §1

Ribosomal RNA A-site [19] = experiment: Displacement of F-NEO from human cytosolic rRNA-A site after 10 to 20 mins by fluorescence assay relative to NEO; assay type: nucleic-acid assay; parameters: concentration or dose not given beside the values
Method in brief: as §4

Ribosomal RNA A-site [20] = experiment: Displacement of F-NEO from human mitochondrial rRNA-A site after 10 to 20 mins by fluorescence assay; assay type: nucleic-acid assay
Method in brief: as §5

Pseudomonas aeruginosa = experiment: Antibacterial activity against NEO-resistant Pseudomonas aeruginosa 27853 at 6.25 uM after 15 to 20 hrs by CLSI protocol based microdilution assay relative to control; assay type: functional
Method in brief: as §2

Ribosomal RNA A-site [21] = experiment: Displacement of F-NEO from Escherichia coli rRNA-A site after 10 to 20 mins by fluorescence assay; assay type: nucleic-acid assay
Method in brief: as §5

Staphylococcus aureus [22] = experiment: Antibacterial activity against NEO-sensitive Staphylococcus aureus 6538 after 15 to 20 hrs by CLSI protocol based microdilution assay; assay type: functional
Method in brief: as §3

Escherichia coli [23] = experiment: Antibacterial activity against multidrug-resistant Escherichia coli H4H at 6.25 uM after 15 to 20 hrs by CLSI protocol based microdilution assay relative to control; assay type: functional
Method in brief: as §2

Streptococcus pyogenes = experiment: Antibacterial activity against NEO-resistant Streptococcus pyogenes C203 at 6.25 uM after 15 to 20 hrs by CLSI protocol based microdilution assay relative to control; assay type: functional
Method in brief: as §2

Ribosomal RNA A-site [24] = experiment: Displacement of F-NEO from Escherichia coli rRNA-A site after 10 to 20 mins by fluorescence assay relative to NEO; assay type: nucleic-acid assay; parameters: concentration or dose not given beside the values
Method in brief: as §4

Klebsiella pneumoniae = experiment: Antibacterial activity against Klebsiella pneumoniae NR-151410 at 6.25 uM after 15 to 20 hrs by CLSI protocol based microdilution assay relative to control; assay type: functional
Method in brief: as §1

[25] = Displacement of F-NEO from human mitochondrial rRNA-A site C1410U mutant after 10 to 20 mins by fluorescence assay
Method in brief: as §5

Escherichia coli [26] = experiment: Antibacterial activity against NEO-sensitive Escherichia coli ATCC 25922 at 6.25 uM after 15 to 20 hrs by CLSI protocol based microdilution assay relative to control; assay type: functional
Method in brief: as §1

[27] = Inhibition of APH(2\")-1a (unknown origin)
Staphylococcus aureus [28] = experiment: Antibacterial activity against NEO-sensitive Staphylococcus aureus NRS77 after 15 to 20 hrs by CLSI protocol based microdilution assay; assay type: functional
Method in brief: as §3

Ribosomal RNA A-site [29] = experiment: Displacement of F-NEO from human mitochondrial rRNA-A site after 10 to 20 mins by fluorescence assay relative to NEO; assay type: nucleic-acid assay; parameters: concentration or dose not given beside the values
Method in brief: as §4

Staphylococcus aureus [30] = experiment: Antibacterial activity against methicillin-resistant Staphylococcus aureus M0602 at 6.25 uM after 15 to 20 hrs by CLSI protocol based microdilution assay relative to control; assay type: functional
Method in brief: as §2

[31] = tested on: Mycolicibacterium smegmatis; experiment: Antibacterial activity against NEO-sensitive Mycobacterium smegmatis at 6.25 uM after 15 to 20 hrs by CLSI protocol based microdilution assay relative to control; assay type: functional
Method in brief: as §1

Enterococcus faecium = experiment: Antibacterial activity against NEO-intermediate sensitive Enterococcus faecium BM4105-RF at 6.25 uM after 15 to 20 hrs by CLSI protocol based microdilution assay relative to control; assay type: functional
Method in brief: as §1

NC[C@@H]1O[C@H](O[C@H]2[C@@H](O)[C@H](O[C@@H]3[C@@H](O)[C@H](N)C[C@H](N)[C@H]3O[C@H]3O[C@H](CN)[C@@H](O)[C@H](O)[C@H]3N)O[C@@H]2CNC(=O)CCc2ccc3ccc4cccc5ccc2c3c45)[C@H](N)[C@@H](O)[C@@H]1O
inhibition [1]: Active | Activity (Acinetobacter baumannii): 10% | Activity (Listeria monocytogenes): inactive | Activity (Staphylococcus aureus [2]): inactive | MIC (Staphylococcus aureus [3]): 25 µM (≈ 21.7 µg/mL) | MIC (Staphylococcus aureus [4]): 25 µM (≈ 21.7 µg/mL) | inhibition [5]: Active | inhibition [6]: Active | inhibition (Homo sapiens [7]): 65% | Activity (Escherichia coli [8]): inactive | Activity (Enterococcus faecalis): 6% | Activity (Klebsiella oxytoca): 5% | Activity (Staphylococcus aureus [9]): 14% | inhibition [10]: Active | IC50 (Ribosomal RNA A-site [11]): 0.447 µM | Activity (Bacillus anthracis): inactive | Activity [12]: 0% | inhibition (Homo sapiens [13]): 22% | inhibition [14]: Active | Activity (Staphylococcus aureus [15]): 16% | Activity [16]: 10% | Activity (Staphylococcus aureus [17]): inactive | Activity (Staphylococcus aureus [18]): 15% | inhibition (Ribosomal RNA A-site [19]): 39% | IC50 (Ribosomal RNA A-site [20]): 0.373 µM | Activity (Pseudomonas aeruginosa): 14% | IC50 (Ribosomal RNA A-site [21]): 0.31 µM | MIC (Staphylococcus aureus [22]): 12.5 µM (≈ 10.9 µg/mL) | Activity (Escherichia coli [23]): inactive | Activity (Streptococcus pyogenes): inactive | inhibition (Ribosomal RNA A-site [24]): 33% | Activity (Klebsiella pneumoniae): 13% | IC50 [25]: 0.332 µM | Activity (Escherichia coli [26]): 0% | inhibition [27]: Active | MIC (Staphylococcus aureus [28]): > 25 µM | inhibition (Ribosomal RNA A-site [29]): 47% | Activity (Staphylococcus aureus [30]): inactive | Activity [31]: 35% | Activity (Enterococcus faecium): 0%
